# High-throughput results: PubChem BioAssay, several laboratories
# A selection: hits, their analogues and other compounds. The true share with any hit is near 5.5%.
# Yeast growth inh – reduces growth of yeast BB579 in restrictive medium. S. cerevisiae BB579 growth, OD615, 48 h. inhibition, % at 10 µM. actives 0.51% (n = 140,000);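 active = inhibition above a set limit, 3 SD over the mean compound inhibition, cut at about 44% in these data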
#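 Test system: S. cerevisiae DeaD strain BB579 yeast; Medium: restrictive CSMM-D medium; Compound: one dose, 10 µM compound with 0.25% DMSO; Incubation: 4 h cell preincubation, 48 h compound exposure, 30 °C humidified; Signal: OD at 615 nm; Benchmarks: amphotericin B at 10 µg/mL as positive control.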
# RAM inhibit – inhibitors of the yeast RAM network | S. cerevisiae dse1pr::URA3 reporter, 5-FOA growth OD615, 2 d; analog-sensitive cbk1-as2 kinase mutant strain | inhibition, % at 50 µM | actives 1.8% (n = 190,000) | AID 868;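 active = inhibition above a set limit, 3 SD over mean compound inhibition, cut at about 8.4% in these data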;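 also: 0% = DMSO-only wells with no growth and 100% = 10 µM 1-NA-PP1 full growth; inhibition rescues growth on 5-FOA so higher OD means more RAM inhibition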
# WT yeast gro inh – growth inhibition of WT yeast, mitochondrial fusion screen; mitochondrial fusion phenotypic screen, WT strain; inhibition, % at 10 µM; actives 2.1% (n = 190,000); in the data active = inhibition above about 58%; tested in S. cerevisiae
# Cl transport mod – modulates chloride dependent transport by human KCC2. Q9H2X9. KCC2 cells, thallium flux FluoZin-2 fluorescence. B-score of Tl+ flux slope (higher = more flux/activation; lower = inhibition) at 10 µM. actives 2.2% (n = 190,000). AID 1456;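 active = thallium flux slope and its plate-corrected score both differing from the plate sample mean at a set confidence after two filtering rounds, in either direction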;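 also: slope of fluorescence scaled to starting intensity during 10 to 20 s after thallium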
# Target sequence (Q9H2X9 whole entry, looked up): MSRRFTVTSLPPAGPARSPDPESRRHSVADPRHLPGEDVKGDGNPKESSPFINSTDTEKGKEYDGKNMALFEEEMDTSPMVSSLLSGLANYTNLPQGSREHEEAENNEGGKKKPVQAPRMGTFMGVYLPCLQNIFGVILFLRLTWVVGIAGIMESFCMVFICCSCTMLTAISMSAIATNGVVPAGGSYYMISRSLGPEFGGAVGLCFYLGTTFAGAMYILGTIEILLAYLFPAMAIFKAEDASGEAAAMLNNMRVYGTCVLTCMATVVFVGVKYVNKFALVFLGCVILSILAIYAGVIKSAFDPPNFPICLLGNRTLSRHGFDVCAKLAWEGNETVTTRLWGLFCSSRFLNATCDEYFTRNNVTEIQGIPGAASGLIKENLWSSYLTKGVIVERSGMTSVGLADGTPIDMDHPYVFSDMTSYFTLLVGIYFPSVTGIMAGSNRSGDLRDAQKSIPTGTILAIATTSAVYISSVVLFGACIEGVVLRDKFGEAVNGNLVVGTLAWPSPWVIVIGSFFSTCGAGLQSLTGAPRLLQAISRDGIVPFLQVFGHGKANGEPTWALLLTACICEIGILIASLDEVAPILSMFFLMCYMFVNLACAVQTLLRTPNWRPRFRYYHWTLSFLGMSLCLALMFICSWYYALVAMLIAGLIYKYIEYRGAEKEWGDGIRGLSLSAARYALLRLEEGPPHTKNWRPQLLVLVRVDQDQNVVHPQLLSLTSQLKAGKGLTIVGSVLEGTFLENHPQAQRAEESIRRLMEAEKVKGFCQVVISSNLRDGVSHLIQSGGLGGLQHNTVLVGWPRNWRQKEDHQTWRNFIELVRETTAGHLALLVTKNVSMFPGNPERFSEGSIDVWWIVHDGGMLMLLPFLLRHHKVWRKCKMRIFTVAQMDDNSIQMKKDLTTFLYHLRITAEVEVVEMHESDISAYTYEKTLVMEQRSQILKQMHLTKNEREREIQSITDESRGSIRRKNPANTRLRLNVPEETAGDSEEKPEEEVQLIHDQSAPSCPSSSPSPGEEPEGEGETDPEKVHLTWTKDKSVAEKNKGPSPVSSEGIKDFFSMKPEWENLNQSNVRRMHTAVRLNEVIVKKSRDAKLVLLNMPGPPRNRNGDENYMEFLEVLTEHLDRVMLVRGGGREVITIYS
# Yeast lifespan up – yeast lifespan extension. AID 775. S. cerevisiae growth with nicotinamide, OD615; deaD strain in restrictive glucose medium. actives 0.68% (n = 130,000). inhibition of the nicotinamide effect, % at 10 µM;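 active = inhibition above a set limit, placed 3 SD over the median of all compounds, cut at about 26% in these data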;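 also: 0% = nicotinamide-treated wells and 100% = cells grown without nicotinamide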
#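 assay system = DeaD-strain S. cerevisiae | measured by = absorbance at 615 nm | probe or stimulus = nicotinamide 1.5 mM | buffer or medium = CSMM-D glucose medium, restrictive | times = 48 h at 30 °C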
# RAM efflux-def – restores 5-FOA growth of efflux-deficient yeast; shares compounds with RAM inhibit; S. cerevisiae efflux-deficient reporter strain, 5-FOA growth OD615, 2 days; max inhibition, %; 1,200 tested, under 10 active; call rule not given here;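 also: plate controls were vehicle for no effect and reference inhibitor for full effect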
# The depositor's hits bear a star; i = inactive; · = no result shown.
SMILES,Yeast growth inh,RAM inhibit,WT yeast gro inh,Cl transport mod,Yeast lifespan up,RAM efflux-def
CN(CC(=O)Nc1ccc(N2CCOCC2)cc1)Cc1cc(=O)n2ccsc2n1,·,0.8,-38.4,0.722,·,·
CCC(C)NC(=O)c1ccccc1NC(=O)c1ccc(CSc2ccccc2)cc1 (stereo not drawn),-61.4,20.1*,21.9,0.705,5.7,5.6
O=C(COc1ccccc1Cl)Nc1cc(Cl)ccc1Oc1ccccc1,-20.2,13.8*,-10.2,-0.0835,-14.3,3.9
COc1cc(/C=N/OCC(=O)NC2CCCCC2)ccc1OCc1ccccc1,-15.9,7.2,-11.0,-0.543,0.2,·
COc1ccc(CSC(=N)N)cc1[N+](=O)[O-],-74.7,2.3,-13.2,-0.36,0.6,·
O=C(c1ccccc1)c1c[nH]c(C(=O)NCCCn2ccnc2)c1,-28.3,1.6,2.2,1.91,-3.8,·
CCSc1nc2ccccc2c(=O)n1C1CCOC(C)(C)C1 (stereo not drawn),·,-0.6,-1.7,-2.31,·,·
COc1ccc(-c2csc(-c3cccs3)n2)c(OC)c1,·,6.2,63.8,0.304,·,·
Cc1ccc(C(=O)c2ccccc2C(=O)OCC(=O)NCCc2ccc(Cl)cc2Cl)cc1,-73.3,15.1*,31.0,-0.424,10.3,2.6
COc1cc(C2Nc3cccc4cccc(c34)N2)ccc1OC(C)=O,-37.0,4.0,11.7,·,-11.7,·
O=C(Nc1nnc(SCc2ccc(F)cc2)s1)c1cccnc1Cl,·,1.8,4.4,-2,·,·
Cc1cccc(Nc2nnc(SCC3CCCCO3)s2)c1 (stereo not drawn),-10.9,14.5*,21.7,-0.516,-5.0,2.4
O=C(CNS(=O)(=O)c1ccc2ccccc2c1)OCc1csc(-c2ccccc2)n1,-60.0,14.1*,38.7,-0.942,1.7,2.6
CCOC(=O)c1cnc2c(cnn2C)c1NCCCn1ccnc1,·,-0.7,-14.3,-0.554,·,·
O=C(Cn1cc(C(=O)c2ccco2)c2ccccc21)NC1CCCCC1,·,11.6*,1.9,0.0291,·,3.0
CCOC(=O)CN/C=C(\C#N)c1ccccc1,-30.4,1.5,-21.4,-0.516,-4.8,·
COc1ccccc1CNC(=O)c1ccc2c(=O)n(CCCN3CCCC3=O)c(=S)[nH]c2c1,·,4.2,4.0,-1.06,·,·
CCOC(=O)c1c(-c2ccccc2)csc1NC(=O)CSc1ccccc1,-36.7,13.3*,-8.3,-0.0641,3.0,4.1
Cc1ccc(-c2ccc(C(=O)NCc3ccccc3)o2)c2ccccc12,-38.4,12.5*,34.0,-0.000559,0.4,2.2
COC(=O)[C@H](Cc1ccccc1)NC(=O)[C@@]1(C)C[C@@H]1[C@@H](NC(=O)OCc1ccccc1)c1ccccc1,-48.9,12.7*,31.9,0.892,7.5,4.9
COc1ccc(OC)c(-c2csc(NC(=O)CSc3ccccc3)n2)c1,-26.2,11.4*,43.6,-0.338,1.3,4.1
CCN1CCN(c2cc(C)c3cc(NC(=S)N4CCCC(C)C4)ccc3n2)CC1 (stereo not drawn),·,1.5,6.0,1.02,·,·
COc1ccccc1NS(=O)(=O)c1ccc2oc(SCc3ccc(F)cc3)nc2c1,-44.9,14.5*,38.9,-0.112,8.6,3.1
O=C(/C=C/c1cccs1)Nc1ccncc1,-13.1,2.9,-7.0,0.654,0.1,·
CCOC(=O)c1cc(-c2ccccc2)sc1NC(=O)C(C)OC(=O)c1cccnc1OCC (stereo not drawn),-13.9,12.0*,-8.1,1.04,3.5,6.2
SMILES,Yeast growth inh,RAM inhibit,WT yeast gro inh,Cl transport mod,Yeast lifespan up,RAM efflux-def
N#Cc1ccc(CSc2nnc(-c3c[nH]c4ccccc34)n2-c2ccccc2)cc1,·,12.3*,-10.7,-1.03,·,1.8
Cc1cc(C)c(OC2(c3ccccc3)OC(=O)c3ccccc32)c(C)c1 (stereo not drawn),-40.5,12.3*,78.6*,-0.785,-2.6,3.2
Cc1ccc(C2C3=C(CC(C)(C)CC3=O)N=C3c4ccccc4C(=O)C32)cc1 (stereo not drawn),-5.8,5.0,-13.9,-1.98,0.7,·
O=C(Nc1ccccn1)C(F)(F)C(F)(F)C(F)(F)C(F)(F)C(=O)Nc1ccccn1,-6.3,3.3,-7.0,-0.295,9.3,·
O=C(Cc1cccs1)N1CCN(c2nc(-c3ccc(Cl)cc3)cs2)CC1,-66.1,14.5*,59.3*,0.577,2.5,1.1
COc1cc(CNC(=O)c2cccc(COc3ccc(Cl)cc3)c2)cc(OC)c1,-24.1,11.9*,-2.9,-1.05,-1.8,2.1
CCc1cccc(NC(=S)N(CCOC)C(C)c2ccco2)c1 (stereo not drawn),·,·,·,-1.5,·,·
Cc1ccc(C(=O)N[C@H](C(=O)OCC(=O)NC2CCS(=O)(=O)C2)C(C)C)cc1 (stereo partly drawn),-13.8,2.3,10.4,0.00128,0.2,·
CCOC(=O)/C(C#N)=C(C)/C=C1\Sc2ccccc2N1CC,-48.9,21.6*,6.5,i,0.5,2.9
CCOc1ccc2oc(C(=O)NCC(C)(C)CN(C)C)c(C)c2c1,·,2.6,-17.4,0.371,·,·
CCOC(=O)N1CCC(N2Cc3cccc(C(=O)Nc4cccc(F)c4)c3C2=O)CC1,·,3.1,7.8,0.633,·,·
CCOC(=O)c1cnc(SC)nc1Oc1cccc(NC(=O)c2ccc(Cl)cc2)c1,-34.6,6.7,-18.2,·,8.3,·
O=C(COC(=O)c1cc(Cl)ccc1[N+](=O)[O-])NCc1ccc(Cl)cc1Cl,-65.7,13.5*,61.3*,-2.82,0.7,0.9
Cc1ccccc1OCC(O)Cn1c2ccccc2c2ccccc21 (stereo not drawn),-28.8,12.6*,20.3,·,-13.3,5.6
Cc1cccc(NC(=O)C2CCCN2C(=O)Oc2ccccc2)c1C (stereo not drawn),-3.0,12.3*,-16.3,-1,·,1.1
CCOP(=O)(OCC)c1nc(-c2cccc3ccccc23)oc1NCc1ccc(OC)cc1,·,12.9*,17.4,0.00321,·,2.5
COc1ccc(/C=C/C2=NN(Cc3ccccc3)C(=O)CC2)cc1,·,5.1,11.8,·,·,·
CCCC1S/C(=N/N=C/c2ccc(OC)cc2)N(Cc2ccc(OC)cc2)C1=O (stereo not drawn),-33.2,13.2*,15.6,·,-4.3,6.5
COc1ccc(C(=O)O/N=C/c2c(C(F)(F)F)nn(C)c2SCc2ccccc2Cl)cc1,-62.6,11.9*,17.9,-0.362,6.5,4.0
Cc1ccc(N2CCN(C(=O)c3cc(C(=O)c4ccccc4C)c[nH]3)CC2)c(C)c1,·,24.3*,57.8,-0.00772,·,2.0
Cc1ccc(NC(=O)C(=O)NCc2ccncc2)cc1,·,0.8,-10.0,0.175,·,·
CCN1CCN(c2ccc(NC(=O)c3ccc([N+](=O)[O-])o3)cc2Cl)CC1,·,1.4,9.4,-1.52,·,·
COc1ccc(Cn2nnnc2C(C(C)C)N(Cc2ccco2)Cc2cccs2)cc1 (stereo not drawn),-12.6,12.1*,1.8,0.0372,-0.5,3.6
CCC(=O)Nc1ccccc1C(=O)OCc1ccc(C(=O)c2ccccc2)cc1,-49.9,12.2*,0.5,·,-9.1,3.5
C=CCn1c(C(CC)CC)nc2ccccc21,·,·,·,-0.227,·,·
